Assays:
Rattus norvegicus [1] = test: Rat PCA Test(50% inhibition of spot areas)in the female albino rats after oral administration in 10% aqueous acacia gum; assay type: functional; details: read-out: ID50 (the source's name)
In short: (§1)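 Female rats (200-250 g) were passively sensitized by ventral intradermal anti-egg-albumin antiserum. This was raised in rats by intramuscular 1% egg albumin plus ip H. pertussis vaccine, with serum taken at 12 days. After 24 h, groups of 10 were dosed orally with compound or vehicle (10 mL/kg). At 60 min, iv challenge used 0.3% egg albumin with 1% Evans blue. Blued areas were measured after 30 min.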

[2] = In vivo toxic effect was determined in mouse after intraperitoneal administration with 10% aqueous acacia gum; value ranges from 0.94-1.40; assay type: toxicity, organism-based; details: ip
In short: (§2)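 Female albino mice (20-30 g), 10 animals per dose, dosed intraperitoneally with compound in solution or suspension; compounds tested as salts unless noted. Mortality was recorded over 7 days.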

[3] = In vivo toxic effect was determined in mouse after oral administration with 10% aqueous acacia gum value ranges from 1.63-2.93; assay type: toxicity, organism-based
Cavia porcellus = test: Antibronchospatic activity determined by histamine stimulated bronchospasm inhibition in guinea pigs after(i.v.) administration; assay type: functional, Bronchiole
In short: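 Guinea pigs, Konzett–Rössler preparation. Bronchospasm was induced with histamine. Compound was given iv (1 mL/kg) 1 min before the agonist, dissolved in saline or saline with slight excess HCl or CH3SO3H (pH 3.5–4). Three doses were tested in duplicate, chosen to give 20–90% inhibition. ID75 was read graphically from log dose–response curves.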

Rattus norvegicus [4] = test: Rat PCA Test(50% inhibition of spot areas)in the female albino rats after (ip) administration in 10% aqueous acacia gum; assay type: functional; details: read-out: ID50 (the source's name)
In short: (§3)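 Female albino rats (200–250 g) received intradermal ventral injections of rat anti-egg-albumin antiserum; donors were raised with egg albumin im plus H. pertussis ip, and serum was taken at 12 days. 24 h later, compound was given ip in 10% acacia gum (10 mL/kg), 10 rats/group. Challenge 30 min later was iv 0.3% egg albumin plus 1% Evans blue. Blued areas were measured 30 min after challenge.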

Rattus norvegicus [5] = test: Rat PCA Test(50% inhibition of spot areas)in the female albino rats after (ip) administration in 10% aqueous acacia gum; value ranges from 57-142; assay type: functional; details: read-out: ID50 (the source's name); in short: as §3
[6] = In vivo toxicity in mouse after oral administration with 10% aqueous acacia gum; assay type: organism-based
In short: (§4)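 Female albino mice, 20-30 g. Compound given orally as solution or suspension in 10% aqueous acacia gum, 10 animals per dose. Deaths recorded over 7 days.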

Rattus norvegicus [7] = test: Rat PCA Test(50% inhibition of spot areas)in the female albino rats after oral administration in 10% aqueous acacia gum; value ranges from 110-212; assay type: functional; details: read-out: ID50 (the source's name); in short: as §1
Rattus norvegicus [8] = test: Inhibition of mast cell degranulation was assessed in female albino rats at a dose of 45 umol/kg iv; assay type: functional
Rattus norvegicus [9] = test: Inhibition of mast cell degranulation was assessed in female albino rats at a dose of 65 umol/kg iv; assay type: functional
Rattus norvegicus [10] = test: Rat PCA Test(50% inhibition of spot areas)in the female albino rats after (ip) administration in 10% aqueous acacia gum; value ranges from 99-415; assay type: functional; details: read-out: ID50 (the source's name)
In short: (§5)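 Antiserum came from female rats given 1% egg albumin in 0.9% NaCl intramuscularly plus Haemophilus pertussis vaccine (2 × 10^10 organisms) intraperitoneally, and was collected 12 days later. Recipient rats (200-250 g) got it intradermally at a ventral site. After 24 h, groups of 10 received vehicle or compound ip. At 30 min they were challenged iv with 0.3% egg albumin plus 1% Evans blue. Blued skin areas were measured 30 min later.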

[11] = In vivo toxic effect was determined in mouse after intraperitoneal administration with 10% aqueous acacia gum; value ranges from 1.82-3.42; assay type: toxicity, organism-based; details: ip; in short: as §2
Rattus norvegicus [12] = test: Rat PCA Test(50% inhibition of spot areas)in the female albino rats after oral administration in 10% aqueous acacia gum; value ranges from 184-369; assay type: functional; details: read-out: ID50 (the source's name); in short: as §1
Rattus norvegicus [13] = test: Inhibition of mast cell degranulation was assessed in female albino rats at a dose of 50 umol/kg iv; assay type: functional
Rattus norvegicus [14] = test: Rat PCA Test(50% inhibition of spot areas)in the female albino rats after (ip) administration in 10% aqueous acacia gum; value ranges from 128-203; assay type: functional; details: read-out: ID50 (the source's name); in short: as §3
Mus musculus = test: In vivo toxic effect was determined in mouse after intraperitoneal administration with 10% aqueous acacia gum; NA means poorly absorbed; assay type: toxicity, organism-based; details: ip; in short: as §2
Rattus norvegicus [15] = test: Rat PCA Test(50% inhibition of spot areas)in the female albino rats after oral administration in 10% aqueous acacia gum; value ranges from 161-222; assay type: functional; details: read-out: ID50 (the source's name); in short: as §1
[16] = In vivo toxic effect was determined in mouse after oral administration with 10% aqueous acacia gum; value ranges from 4.50-5.90; assay type: toxicity, organism-based; in short: as §4
[17] = In vivo toxic effect was determined in mouse after oral administration with 10% aqueous acacia gum; value ranges from 0.93-1.70; assay type: toxicity, organism-based; in short: as §4
[18] = In vivo toxic effect was determined in mouse after intraperitoneal administration with 10% aqueous acacia gum; value ranges from 0.66-1.99; assay type: toxicity, organism-based; details: ip; in short: as §2
Rattus norvegicus [19] = test: Rat PCA Test(50% inhibition of spot areas)in the female albino rats after (ip) administration in 10% aqueous acacia gum; value ranges from 78-93; assay type: functional; details: read-out: ID50 (the source's name); in short: as §5
[20] = In vivo toxic effect was determined in mouse after intraperitoneal administration with 10% aqueous acacia gum; value ranges from 0.39-0.76; assay type: toxicity, organism-based; details: ip; in short: as §2
Rattus norvegicus [21] = test: Rat PCA Test(50% inhibition of spot areas)in the female albino rats after ip administration in 10% aqueous acacia gum; assay type: functional; details: read-out: ID50 (the source's name); in short: as §5
Rattus norvegicus [22] = test: Rat PCA Test(50% inhibition of spot areas)in the female albino rats after (ip) administration in 10% aqueous acacia gum; value ranges from 40-122; assay type: functional; details: read-out: ID50 (the source's name); in short: as §3
Rattus norvegicus [23] = test: Inhibition of mast cell degranulation was assessed in female albino rats at a dose of 32 umol/kg iv; assay type: functional
[24] = In vivo toxic effect was determined in mouse after intraperitoneal administration with 10% aqueous acacia gum; value ranges from 0.96-1.77; assay type: toxicity, organism-based; details: ip; in short: as §2
[25] = In vivo toxic effect was determined in mouse after oral administration with 10% aqueous acacia gum; value ranges from 1.72-3.90; assay type: toxicity, organism-based; in short: as §4
Rattus norvegicus [26] = test: Rat PCA Test(50% inhibition of spot areas)in the female albino rats after oral administration in 10% aqueous acacia gum; value ranges from 119-331; assay type: functional; details: read-out: ID50 (the source's name); in short: as §1
Rattus norvegicus [27] = test: Rat PCA Test(50% inhibition of spot areas)in the female albino rats after ip administration in 10% aqueous acacia gum; Value ranges from (6-147).; details: read-out: ID50 (the source's name)
[28] = In vivo toxic effect was determined in mouse after intraperitoneal administration with 10% aqueous acacia gum; value ranges from 0.27-0.43; assay type: toxicity, organism-based; details: ip; in short: as §2
[29] = In vivo toxic effect was determined in mouse after intraperitoneal administration with 10% aqueous acacia gum; value ranges from 0.97-2.74; assay type: toxicity, organism-based; details: ip; in short: as §2
Rattus norvegicus [30] = test: Rat PCA Test(50% inhibition of spot areas)in the female albino rats after (ip) administration in 10% aqueous acacia gum; value ranges from 35-79; assay type: functional; details: read-out: ID50 (the source's name); in short: as §3
Rattus norvegicus [31] = test: Rat PCA Test(50% inhibition of spot areas)in the female albino rats, using Goose and Blair method by dissolving or suspended the compound in 10% aqueous acacia gum and administered perorally.; Value ranges from (26-199); assay type: functional; details: po, read-out: ID50 (the source's name); in short: as §1
[32] = In vivo toxic effect was determined in mouse after oral administration with 10% aqueous acacia gum; value ranges from 0.97-1.87; assay type: toxicity, organism-based; in short: as §4

CC(C)Sc1ccc(NC(=O)CCN2CCN(c3ccccn3)CC2)cc1
ED50 (Rattus norvegicus [1]): > 221 µmol/kg
LD50 [2]: 1140 µmol/kg
LD50 [3]: 2180 µmol/kg
ID75 (Cavia porcellus): 0.8 µM/kg
ED50 (Rattus norvegicus [4]): > 120 µmol/kg

CC(=O)Nc1ccc(NC(=O)CCN2CCN(c3ccccn3)CC2)cc1.Cl.Cl
ED50 (Rattus norvegicus [5]): 90 µmol/kg
LD50 [6]: > 6810 µmol/kg
ED50 (Rattus norvegicus [7]): 153 µmol/kg
ID75 (Cavia porcellus): 0.97 µM/kg
inhibition in vivo at 45 µmol/kg (Rattus norvegicus [8]): 29%

COc1cccc(N2CCN(CCC(=O)Nc3ccccc3[N+](=O)[O-])CC2)n1.Cl
LD50 [6]: > 7100 µmol/kg
ID75 (Cavia porcellus): 0.52 µM/kg
ED50 (Rattus norvegicus [4]): > 237 µmol/kg

Cl.Cl.NC(=O)CCN1CCN(c2ccccn2)CC1
inhibition in vivo at 65 µmol/kg (Rattus norvegicus [9]): 23%
ED50 (Rattus norvegicus [10]): 203 µmol/kg
LD50 [11]: 2440 µmol/kg
ID75 (Cavia porcellus): 2.47 µM/kg
ED50 (Rattus norvegicus [12]): 260 µmol/kg

Cl.Cl.O=C(CCN1CCN(c2ccccn2)CC1)Nc1ccc(O)cc1
inhibition in vivo at 50 µmol/kg (Rattus norvegicus [13]): 64%
ED50 (Rattus norvegicus [14]): 161 µmol/kg
LD50 (Mus musculus): Not Active
ID75 (Cavia porcellus): 0.49 µM/kg
ED50 (Rattus norvegicus [15]): 189 µmol/kg
LD50 [16]: 5200 µmol/kg

Cl.Cl.O=C(CCN1CCN(c2ccccn2)CC1)Nc1c(Cl)cccc1Cl
LD50 [17]: 1240 µmol/kg
LD50 [18]: 800 µmol/kg
ID75 (Cavia porcellus): 0.4 µM/kg
ED50 (Rattus norvegicus [19]): 85 µmol/kg

Cc1cc(N)cc(C)c1C(=O)NCCN1CCN(c2ccccn2)CC1.Cl
LD50 [20]: 550 µmol/kg
ID75 (Cavia porcellus): 5.27 µM/kg
ED50 (Rattus norvegicus [21]): > 167 µmol/kg

Cl.Cl.O=C(CCN1CCN(c2ccccn2)CC1)Nc1ccccc1Cl
ED50 (Rattus norvegicus [22]): 70 µmol/kg
inhibition in vivo at 32 µmol/kg (Rattus norvegicus [23]): 0%
LD50 [24]: 1290 µmol/kg
LD50 [25]: 2640 µmol/kg
ED50 (Rattus norvegicus [26]): 199 µmol/kg

Cc1c(C)c([N+](=O)[O-])c(C)c(C)c1C(=O)NCCN1CCN(c2ccccn2)CC1.Cl.Cl
ED50 (Rattus norvegicus [27]): 30 µmol/kg
LD50 [28]: 320 µmol/kg

O=C(CCN1CCN(c2ccccn2)CC1)Nc1ccccc1
LD50 [29]: 1160 µmol/kg
inhibition in vivo at 32 µmol/kg (Rattus norvegicus [23]): 12%
ED50 (Rattus norvegicus [30]): 53 µmol/kg
ED50 (Rattus norvegicus [31]): 72 µmol/kg
LD50 [32]: 1350 µmol/kg

NS(=O)(=O)c1ccc(NC(=O)CCN2CCN(c3ccccn3)CC2)cc1
LD50 [6]: > 7700 µmol/kg
LD50 (Mus musculus): Not Active
ID75 (Cavia porcellus): 0.19 µM/kg
ED50 (Rattus norvegicus [4]): > 257 µmol/kg
